# From ChEMBL document CHEMBL1806459, “Discovery of N-(1-ethylpropyl)-[3-methoxy-5-(2-methoxy-4-trifluoromethoxyphenyl)-6-methyl-pyrazin-2-yl]amine 59 (NGD 98-2): an orally active corticotropin releasing factor-1 (CRF-1) receptor antagonist” (J Med Chem, 2011)
# What was measured:
# [1] = Oral bioavailability in rat; format: ADME, organism-based; conditions: in vivo
# Method in brief: (§1)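 Rat pharmacokinetics: compounds given iv (1 or 3 mg/kg) and po (5 or 10 mg/kg) in 2% Vitamin E TPGS (tocopheryl polyethylene glycol 1000 succinate). Plasma sampled over 24 h for Cmax, Tmax, AUC0–24 h, T1/2, clearance, Vss and oral bioavailability. Brain to plasma ratio also measured.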
# [2] = Clearance in rat at 5 mg/kg, po; format: ADME, organism-based; design: dose 5 mg/kg, route oral; conditions: in vivo
# [3] = Cmax in rat at 3 mg/kg, iv; format: ADME, organism-based; design: dose 3 mg/kg, route intravenous; conditions: in vivo
# Method in brief: (§2)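 Rat PK, intravenous arm of a paired iv/po study. Dosed in 2% Vitamin E TPGS (tocopheryl polyethylene glycol 1000 succinate). Parameters derived from plasma: Cmax, AUC0–24 h, terminal T1/2.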
# [4] = Cmax in rat at 5 mg/kg, po; format: ADME, organism-based; design: dose 5 mg/kg, route oral; conditions: in vivo
# [5] = Half life in rat at 3 mg/kg, iv; format: ADME, organism-based; design: dose 3 mg/kg, route intravenous; conditions: in vivo; method in brief: as §2
# [6] = Bioavailability in rat at 3 mg/kg, […]; format: ADME, organism-based; conditions: in vivo
# Method in brief: (§3)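 Rat PK with paired iv and oral dosing, vehicle 2% Vitamin E TPGS. Clearance and Vss from the iv arm; oral bioavailability F from comparing exposure after oral and iv doses.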
# [7] = Tmax in rat at 5 mg/kg, po; format: ADME, organism-based; design: dose 5 mg/kg, route oral; conditions: in vivo; method in brief: as §1
# [8] = Clearance in rat at 3 mg/kg, iv; format: ADME, organism-based; design: dose 3 mg/kg, route intravenous; conditions: in vivo; method in brief: as §3
# [9] = Half life in rat microsomes; format: ADME, Microsome
# Method in brief: (§4)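 Stability in human or rat liver microsomes; half-life (T1/2, min) of compound turnover reported.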
# [10] = Tmax in rat at 3 mg/kg, iv; format: ADME, organism-based; design: dose 3 mg/kg, route intravenous; conditions: in vivo; method in brief: as §1
# [11] = AUC (0 to 24 hrs) in rat at 3 mg/kg, iv; format: ADME, organism-based; design: time < 24 hr, dose 3 mg/kg, route intravenous; conditions: plasma; method in brief: as §2
# Rattus norvegicus = experiment: Volume of distribution at steady state in rat at 5 mg/kg, po; format: ADME, organism-based; design: dose 5 mg/kg, route oral; conditions: in vivo; method in brief: as §1
# [12] = Half life in rat at 5 mg/kg, po; format: ADME, organism-based; design: dose 5 mg/kg, route oral; conditions: in vivo
# [13] = AUC (0 to 24 hrs) in rat at 5 mg/kg, po; format: ADME, organism-based; design: time < 24 hr, dose 5 mg/kg, route oral; conditions: plasma
# [14] = Oral bioavailability in rat at 5 mg/kg; format: ADME, organism-based; conditions: in vivo; method in brief: as §1
# [15] = biological target: T1, Corticotropin-releasing factor receptor 1 (Homo sapiens, UniProt P34998); experiment: Displacement of [125I]-sauvagine from human CRF-1 receptor expressed in human IMR-32 cells after 2 hrs by scintillation counting; format: cell-based
# T1 sequence (P34998 whole entry): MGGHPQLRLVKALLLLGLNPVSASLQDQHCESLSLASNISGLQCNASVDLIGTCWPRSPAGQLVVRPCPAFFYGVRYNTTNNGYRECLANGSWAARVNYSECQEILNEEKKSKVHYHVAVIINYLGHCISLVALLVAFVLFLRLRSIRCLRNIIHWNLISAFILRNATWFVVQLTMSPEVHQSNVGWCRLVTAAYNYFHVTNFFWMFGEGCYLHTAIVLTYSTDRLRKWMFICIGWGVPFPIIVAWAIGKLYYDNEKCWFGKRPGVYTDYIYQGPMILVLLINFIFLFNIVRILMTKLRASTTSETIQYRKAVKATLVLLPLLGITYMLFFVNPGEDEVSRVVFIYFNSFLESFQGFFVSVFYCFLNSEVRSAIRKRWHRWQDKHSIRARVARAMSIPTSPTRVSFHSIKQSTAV
# Method in brief: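 Competition binding against 125I-sauvagine on membrane preparations from IMR-32 human neuroblastoma cells, which express CRF-1 endogenously. Modified from a published method.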
# [16] = Ratio of drug level in brain to plasma of rat at 3 mg/kg, iv; format: ADME, organism-based; design: dose 3 mg/kg, route intravenous; conditions: read-out: BPR; method in brief: as §1
# [17] = Half life in human microsomes; format: ADME, Microsome; method in brief: as §4
# [18] = Ratio of drug level in brain to plasma of rat at 5 mg/kg, po; format: ADME, organism-based; design: dose 5 mg/kg, route oral; conditions: read-out: BPR; method in brief: as §1
# [19] = Volume of distribution at steady state in rat at 3 mg/kg, iv; format: ADME, organism-based; design: dose 3 mg/kg, route intravenous; conditions: in vivo, read-out: Vdss; method in brief: as §1
# [20] = Drug uptake in rat adipose tissue assessed as radioactivity of labeled compound; format: ADME, tissue-based; conditions: in vivo
structure (smiles),measurement,setting,value
CCC(CC)Oc1c(C)nc(-c2c(OC)cc(Cl)cc2OC)nc1OC,bioavailability,[1],6%
CCc1nc(-c2ccc(Cl)cc2Cl)c(CC)nc1NC(CC)CC,CL/F,[2],16 mL/min/kg
same,Cmax,[3],627 ng/mL
same,Cmax,[4],627 ng/mL
same,half-life,[5],294 min
same,bioavailability,[6],83%
same,Tmax,[7],1.3 h
same,clearance,[8],16 mL/min/kg
same,half-life,[9],4.2 min
same,Tmax,[10],1.3 h
same,AUC(0-t) at 24 h,[11],4310 ng·h/mL
same,Vdss,Rattus norvegicus,6.5 L/kg
same,half-life,[12],294 min
same,AUC(0-t) at 24 h,[13],4310 ng·h/mL
same,bioavailability,[14],83%
same,Ki,[15],4.1 nM
same,Kp,[16],2.5
same,half-life,[17],17 min
same,Kp,[18],2.5
same,Vd,[19],6.5 L/kg
CCC(CC)Nc1nc(C)c(-c2ccc(OC(F)(F)F)cc2O[14CH3])nc1OC,Drug uptake,[20],Active
